Laboratory results as given in the EternaBench riboswitch data.

System: MS2 coat protein
Assay: apparent Kd, MS2 coat protein; higher = weaker binding; RNA-MaP array; FMN 200 µM where present
Summary of the method: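 Green signal was scaled to red-channel RNA signal and control-cluster median Fmax, and the apparent Kd was taken as the median of filtered per-cluster binding-curve fits. The binding series used SNAP-549-labelled MS2 coat protein from 0.7 or 1.5 nM, doubling to 3 µM, on designs transcribed by stalled E. coli RNA polymerase on Illumina sequencing-chip clusters. Each series ran without and then with constant ligand in 100 mM Tris-HCl pH 7.5, 80 mM KCl, 4 mM MgCl2, BSA, DTT, yeast tRNA and Tween-20.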

[1] = designed as: OFF switch for flavin mononucleotide, no ligand
[2] = ligand present: flavin mononucleotide, designed as: OFF switch for flavin mononucleotide
[3] = designed as: ON switch for flavin mononucleotide, no ligand
[4] = ligand present: flavin mononucleotide, designed as: ON switch for flavin mononucleotide

Row | Sequence | apparent Kd [1] | apparent Kd [2] | apparent Kd [3] | apparent Kd [4]
1 | AUGUGACGGUGCGCAUGUGGACGGAGAAGGCAGACAUGAGGAUCACCCAUGUGAGCCUGCUAUUCUGAGGAUAUCCGUUCGCAC | 31.7 nM | 158 nM | – | –
2 | CGCGGACAAGAGAAGGCCAGACCUCGGAACUUGAGGCACCGCUAGGCAUGGAGGAUAUCUUGACAUGAGGAUCACCCAUGUACA | – | – | 86.3 nM | 18.1 nM
3 | GCGCUAAAACAGAAGGCCAAAUACAUGAGGAUCACCCAUGUCGAAUCAUGGAGGAUAUGUUAUUAAUUACUCGCAGAUGAGCGC | – | – | 104 nM | 11.8 nM
4 | AAAAAACAUGAGGAUCACCCAUGUGAGGAUAUCUGUAUUCAAUCCUCGGAUUGAAUACAGAGAAGGCACAUGGG | 26.6 nM | 26.9 nM | – | –
5 | UCCGUACUAGGAUAUACAGCAAAAUCAAACAAAUUCCUCAAACAUGAGGAUCACCCAUGUAGAAGGAGUACCAA | 17.4 nM | 14.7 nM | – | –
6 | AUUUUGUCAGGAUAUGAGUAGUAGGACGAAAGUGUUAUUAUUUAGAAGGGACAUGAGGAUCACCCAUGUUCCUC | 12.7 nM | 16.2 nM | – | –
7 | AGAAAACAUGAGGAUCACCCAUGUCAAGCUAAUCAAGGAUAUGGGUCGGGAAAUCCCGCACCAGAAGGUGAAAUGC | – | – | 123 nM | 24.5 nM
8 | ACAAGAUCAGGAUAUACAUGAGGAUCACCCAUGUAUAUCCAAAAAGGGCCUUCUACAUGUAGAAGGGAUCUUGU | 13.1 nM | 12.6 nM | – | –
9 | AUCCGGCGUGUAGGAUAUGGAUCCGAUUAGGAUCCAGAAGGACAUGAGGAUCACCCAUGUACAUGUAAACAGUCAUCACCGGAC | 11.5 nM | 136 nM | – | –
10 | UUUUAACAUGAGGAUCACCCAUGUGAGGAUAUCGAAAUUUAUAUUAAUAUUAUUUAAACGAGAAGGCACAUUUU | 65.2 nM | 87 nM | – | –
11 | UAUAAAUACAUUAACAUGAGGAUCACCCAUGUCAAAAGACAUGAGGAUAUGCAUCCUAAUUGGAUGCAGAAGGCAUGUAUAAUU | – | – | 174 nM | 16.9 nM
12 | GACUCGAAUGUAGGAUAUGCUGAGGAAUACUCAGCAGAAGGACAUGAGGAUCACCCAUGUCAAUGAGUGAAUAAUAAACGAGUC | 29.2 nM | 224 nM | – | –
13 | UGGUACAUGGGAGGAUAUGGGUUGAUAACAUGAGGAUCACCCAUGUUAAAUGCCGAAAGGCAAAACUAGAAGGCCCAUGUACCU | – | – | 257 nM | 24.5 nM
14 | UUUUAACAUGAGGAUCACCCAUGUGAGGAUAUCGAAAUUUAUAUUAAUAUUAAUAAAACGAGAAGGCACAUUUU | 82.2 nM | 90.1 nM | – | –
15 | ACAUUGUGAGGAUAUCCGAAGAAGGUCCGGAAGGUUCGGGUGGAGAAGGCACAUGAGGAUCACCCAUGUGUGGG | 51.8 nM | 137 nM | – | –
16 | UAUGUGUCAGGAUAUUAGUAGUAAAUAAAUAAAAUUAUUACUGAGAAGGGACAUGAGGAUCACCCAUGUGCCUC | 32.8 nM | 354 nM | – | –
17 | GCGAGCAUACAGAAGGGAUCGUCGUCGCGGCUGUCAGGAUAUGUAGCUUGGCCUAAACAUGAGGAUCACCCAUGUAUAAUGCUA | – | – | 111 nM | 18.6 nM
18 | UCAUUUACCACAGGAUAUAUUCAUAUACAGUUGUUUGGCUCUUACAUAUUAAUAGAAGGGUGCAACAUGAGGAUCACCCAUGUA | – | – | 274 nM | 191 nM
19 | UGGUACUAGGAAGGAUAUGGGAAGAUACAUGAGGAUCACCCAUGUUUAAGAAUGCCGAGAGGCAACUAGAAGGCCCUAGUACCU | – | – | 596 nM | 135 nM
20 | ACAUUGUUAGGAUAUGCUGCUCGUCACUUGCGUGAUGAGUAGCAGAAGGAACAUGAGGAUCACCCAUGUAAAGA | 33.7 nM | 56.1 nM | – | –
21 | GUCAGCUCGUGAGGAUAUACAACACUGCUUCGGGAGUGUAUUAAGAUCACAUGAGGAUCACCCAUGUAGAAGGCACGAGCUGAU | 15 nM | 254 nM | – | –
22 | UUUGUAAUGUCAGGAUAUAUUAUAAGUCAGACUGUAGAAGGGAUAAUUAUACUCAUGUACAUGAGGAUCACCCAUGUUAAAUAU | – | – | 97.1 nM | 53.2 nM
23 | AGUAAUUACGAAGGAUAUGCGCUCCUCGGGCUCGCAGAAGGUCGUACAUGAGGAUCACCCAUGUGUGAUCGCUCAUAGCCGCAA | 93.2 nM | 41.4 nM | – | –
24 | GUGAGGUCAGGAUAUGCAUGGCGGGACUUGCGUCGUGGCGUGCAGAAGGGACAUGAGGAUCACCCAUGUGGAGU | 157 nM | 238 nM | – | –
25 | AAAUUGUCAGGAUAUCCAACUAUACGAAAUAUAUAUACACAGGAGAAGGGACAUGAGGAUCACCCAUGUUUGAA | 24.6 nM | 19.1 nM | – | –
26 | AAUGAAUUCGAGAAGGGAGAUGUGGCACUUGUUUCGAAGUUGUGAUCACUCAGGAUAUCGAAACAUGAGGAUCACCCAUGUAAA | – | – | 273 nM | 17.5 nM
27 | AGGCUUGCCACAGGAUAUGCUGACAUGAGAGAAGCAGAAGGGUGGUCGACGUUUUGGCGACAUGAGGAUCACCCAUGUUAGCGU | – | – | 178 nM | 28.3 nM
28 | AGUAAGAUGCAGAAGGUGUCAGCGAGAGCUGCACAUGAGGAUCACCCAUGUUGUCGGUGACGACACAAGGAUAUGCAUCUUACA | – | – | 31.4 nM | 12.8 nM

Row | Sequence | apparent Kd [1] | apparent Kd [2] | apparent Kd [3] | apparent Kd [4]
29 | GCACUGGAUGUAGGAUAUCAGGACGAUAAGUCCUGAGAAGGACAUGAGGAUCACCCAUGUAAAACUUCACCAGUGCAUAAUAUA | 13.3 nM | 15.9 nM | – | –
30 | GACAUGAGGAUCACCCAUGUCCAACCAGAAGGCCAGAAACCAGGCCCUUGUAUCGGGCUUGGGAUGGAGGAUAUGGGCGCCGAA | – | – | 61.4 nM | 31.6 nM
31 | UUAGGACAUGAGGAUCACCCAUGUGAGGAUAUGCUGCAGGGAGGUCCCAGCAAUAUUCGUAGAAGGCAUAAGGG | 221 nM | 177 nM | – | –
32 | CGAGGACAUGAGGAUCACCCAUGUAGCUACAAAAUGCAGCGACAGGAUAUCCUCUGGUUCCCAUAGGAGAAGGGUCAAACCUUG | – | – | 26.8 nM | 47.5 nM
33 | GGGCUCGGAGGAUAUACAUGAGGAUCACCCAUGUAGGGCUCGGGUAUUCUCGGGCUCUGUAGAAGGUCGGGCUC | 20.3 nM | 23.3 nM | – | –
34 | CCUAGUCACUCACAUGAGGAUCACCCAUGUCGGUGCCGCCGACAGGAUAUCUAAAUGUAAAAUCUAGAGAAGGGUCGAACCAUC | – | – | 455 nM | 609 nM
35 | UCUCGACAUGAGGAUCACCCAUGUCAGGAUAUUGUAUUGGAGGUGUUUAACCUUAUGGCAAGAAGGGAUGUGUG | 24 nM | 27.1 nM | – | –
36 | UGUCGGAGCAGAGGAUAUUACAUGAGGAUCACCCAUGUAGGUACCAAUAGCUGGAAACAGCAAUGUAAGAAGGCUGCUCCGACA | 280 nM | 408 nM | – | –
37 | GGCGGGCGGGAGGAUAUUCGGGCUGUUUGGCUUGGAGAAGGCUCGACAUGAGGAUCACCCAUGUUUGGGUCGCC | 16.2 nM | 27 nM | – | –
38 | UUUUUACUUGCAGGAUAUGGAGACAUGAGGAUCACCCAUGUAUGAUAAGCUAAAUUAUGCUGUGGCCAGAAGGGUAUUAUUCUU | – | – | 63.2 nM | 57.4 nM
39 | UCGAGUCAUGAGAAGGGCUGAUGUUACAUGAGGAUCACCCAUGUCAUGGGCAGGAUAUCAUUGACACGGCUGUACCUUUCUUAC | – | – | 149 nM | 29.4 nM
40 | CGAGAAAUCGUAGGAUAUGGUGAUGUACAUGAGGAUCACCCAUGUCCGUCUUCUCUCACAAGAUGCCAGAAGGACGAUUUCUGG | – | – | 712 nM | 122 nM
41 | GUCAGCGCGUGAGGAUAUACAACACUGCUUCGGCAGUGUAUUAAGAUCACAUGAGGAUCACCCAUGUAGAAGGCACGAGCUGAU | 14 nM | 263 nM | – | –
42 | GCUUUACUGGUCAGGAUAUACAUUUGCUACUCUUUGUAGAAGGGACAUGAGGAUCACCCAUGUACUUUACAUUC | 15.3 nM | 16.6 nM | – | –
43 | GUAGCUAUCGGAGGAUAUUCAUACCGGAAACGGACAUGAGGAUCACCCAUGUGGCGAAAGCCCUGGGAGAAGGCCGAUAGCUAC | – | – | 382 nM | 259 nM
44 | AACAACUCUGUGAGGAUAUGCAAUUGUUGAUCAAGGCAGAAGGCACAUGAGGAUCACCCAUGUUCCUACAAGGG | 47.3 nM | 110 nM | – | –
45 | AUAAUUUUAUAUAUCUUAUUUAUCAGAAGGCAUAACAUGAGGAUCACCCAUGUAUAUUAUAGUUAUGAGGAUAUGAUUUAGUUA | 8.04 nM | 8.85 nM | – | –
46 | GAGAAGUCAGGAUAUCCAUGGCGGCACUUGCGUGGUGGCGUGGAGAAGGGACAUGAGGAUCACCCAUGUAAAGA | 52.7 nM | 36.8 nM | – | –
47 | ACAUGCAUAGCGAUAUGAUCGAGAGAUCAUGUCGCUAAAAUUAGAAGGACAUGAGGAUCACCCAUGUAGGAUAUGGGAGCAUGA | – | – | 39.9 nM | 10.3 nM
48 | AACCGCGACCGGCCUGGCACGCCGAGAAGGGUACGUGACCUGCUUUACAUGAGGAUCACCCAUGUACAGGAUAUCGGAUAGCCG | – | 7.28 nM | – | –
49 | GUCGGAAACGACAAUGAUAGGACUGAGGAUAUACAUAAGUAAGUCCUUACAUGAGGAUCACCCAUGUAGAAGGCAGUCCUAUCU | 43.9 nM | 502 nM | – | –
50 | UGGUACUAGGGAGGAUAUGGGAAGAUACAUGAGGAUCACCCAUGUUUAAGAAUGCGGAGAGGCAACUAGAAGGCCCUAGUACCU | – | – | 351 nM | 18.9 nM
51 | GCUCGGCCAAAAUAAAACGACGCGAAGGAUAUACACCUGGGUACUCCUACAUGAGGAUCACCCAUGUAGAAGGUCGCGGGCUUG | 45 nM | 46.4 nM | – | –
52 | GUUGAGCGUGCUACGCAAAAUAACGCAGAAGGCCAACAUGAGGAUCACCCAUGUAAACGAAAGAUGGAGGAUAUGCGGUUUGGC | – | – | 50.4 nM | 6.81 nM
53 | ACUCGAUUUUUGGGUUUACUAUAUGAGGAUAUCAUACAUCUAUACAUGAGGAUCACCCAUGUUACUGAGAAGGCAUAUAUAAUA | – | – | 17.3 nM | 6.77 nM
54 | AAAAAACAUGAGGAUCACCCAUGUCAAAAGACGUGAGGAUAUGUACAGACUUCGGUCUGUACAGAAGGCAUGUCAA | – | – | 30.1 nM | 16.5 nM
55 | AUAUUUAUUUAGAAGGACAUGAGGAUCACCCAUGUCGCUGGGCGCGGGAAACCGUGCGCGGCCAUGUAGGAUAUAGGUAGAUAU | 14.4 nM | 12.4 nM | – | –
